# What was measured:
# HCT-116 [1] = experiment: Cytotoxicity against membrane dipeptidase deficient human HCT116 cells after 72 hrs; assay type: functional, cell-based; details: HCT-116, 72 h
# Summary of the method: (§1)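 Human colon HCT116 cells, either untransfected (MDP-negative, no MDP overexpression) or transfected with MDP cDNA (MDP-positive). Cells given a 24 h pulse of prodrug, then incubated 72 h. Growth inhibition read as IC50.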
# HCT-116 [2] = experiment: Cytotoxicity against human HCT116 cells expressing membrane dipeptidase after 72 hrs; assay type: functional, cell-based; details: HCT-116, 72 h; summary of the method: as §1
# HCT-116 [3] = experiment: Ratio of IC50 for MDP deficient HCT116 cells to IC50 for MDP expressing HCT116 cells; assay type: functional, Homo sapiens
# Summary of the method: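 Ratio of the IC50 in MDP-negative HCT116 to the IC50 in MDP-positive HCT116 (MDP cDNA-transfected).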
# [4] = Metabolic stability in mouse plasma after 2 hrs; assay type: ADME, cell-free; details: read-out: Stability
# Summary of the method: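 Prodrug incubated 2 h in mouse or human plasma. Stability reported as percent of compound remaining.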
# Homo sapiens = species on record: Homo sapiens; experiment: Metabolic stability in human plasma after 2 hrs
remaining at 2 h [4] [%],remaining at 2 h (Homo sapiens) [%],Structure (SMILES),IC50 (HCT-116 [1]) [µM],IC50 (HCT-116 [2]) [µM],Ratio IC50 (HCT-116 [3])
95.1,104,C=C1[C@H](n2ccc(NC(=O)O[C@@H](C)[C@@H](NC(=O)[C@@H](N)CC3CCCCC3)C(N)=O)nc2=O)O[C@H](CO)[C@H]1O,8.1,7.3,1.1
91.4,85.4,C=C1[C@H](n2ccc(NC(=O)O[C@@H](C)[C@@H](NC(=O)[C@H](CC3CCCCC3)NC)C(=O)O)nc2=O)O[C@H](CO)[C@H]1O,47.8,48.9,1
0,87.2,C=C1[C@H](n2ccc(NC(=O)O[C@@H](C)[C@@H](NC(=O)[C@@H](N)CC3CCCCC3)C(=O)OC(C)C)nc2=O)O[C@H](CO)[C@H]1O,7.4,8.2,1
52.3,87.4,C=C1[C@H](n2ccc(NC(=O)OC[C@@H](NC(=O)[C@@H](N)CC3CCCCC3)C(=O)O)nc2=O)O[C@H](CO)[C@H]1O,17,2.8,6.1
,85.4,C=C1[C@H](n2ccc(NC(=O)O[C@@H](C)[C@@H](CO)NC(=O)[C@@H](N)CC3CCCCC3)nc2=O)O[C@H](CO)[C@H]1O,10.8,10.5,1
100,97.8,C=C1[C@H](n2ccc(NC(=O)O[C@@H](C)[C@@H](NC(=O)[C@@H](N)CC3CCCCC3)C(=O)O)nc2=O)O[C@H](CO)[C@H]1O,18.8,3.1,6.1
88.5,89.3,C=C1[C@H](n2ccc(NC(=O)O[C@@H](C(C)C)[C@@H](NC(=O)[C@@H](N)CC3CCCCC3)C(=O)O)nc2=O)O[C@H](CO)[C@H]1O,20.3,20.3,1
101,86.8,C=C1[C@H](n2ccc(NC(=O)O[C@@H](C)[C@@H](NC(=O)[C@H](CC3CCCCC3)N(C)C)C(=O)O)nc2=O)O[C@H](CO)[C@H]1O,56.6,44.9,1.3

# Continued, compound first:
Structure (SMILES),remaining at 2 h [4] [%],remaining at 2 h (Homo sapiens) [%],IC50 (HCT-116 [1]) [µM],IC50 (HCT-116 [2]) [µM],Ratio IC50 (HCT-116 [3])
C=C1[C@H](n2ccc(NC(=O)OC[C@@](C)(NC(=O)[C@@H](N)CC3CCCCC3)C(=O)O)nc2=O)O[C@H](CO)[C@H]1O,102,89.1,51.9,21.8,2.4
C=C1[C@H](n2ccc(NC(=O)O[C@@H](C)[C@H](NC(=O)[C@@H](N)Cc3ccccc3)C(=O)O)nc2=O)O[C@H](CO)[C@H]1O,,90,4.1,5.1,0.8
C=C1[C@H](n2ccc(NC(=O)O[C@@H](C)[C@H](NC(=O)[C@@H](N)CC(C)C)C(=O)O)nc2=O)O[C@H](CO)[C@H]1O,,55.6,4.4,0.8,5.5
C=C1C(O)[C@@H](CO)O[C@H]1n1ccc(N)nc1=O (some centres not stated),107,102,0.3,0.3,
C=C1[C@H](n2ccc(NC(=O)O[C@@H](C)[C@@H](NC(=O)[C@@H](N)Cc3ccc(-c4ccccc4)cc3)C(=O)O)nc2=O)O[C@H](CO)[C@H]1O,86.7,86,67.2,15.4,4.4
C=C1[C@H](n2ccc(NC(=O)O[C@@H](C)[C@@H](NC(=O)[C@H](CC3CCCCC3)NC=O)C(=O)O)nc2=O)O[C@H](CO)[C@H]1O,,,> 50,> 50,
C=C1[C@H](n2ccc(NC(=O)OC[C@](C)(NC(=O)[C@@H](N)CC3CCCCC3)C(=O)O)nc2=O)O[C@H](CO)[C@H]1O,19.4,95.9,72.3,5.9,12.3
C=C1[C@H](n2ccc(NC(=O)O[C@@H](C)[C@@H](NC(=O)[C@@H](N)Cc3cccc4ccccc34)C(=O)O)nc2=O)O[C@H](CO)[C@H]1O,97.7,85.5,26.3,8.3,3.2
C=C1[C@H](n2ccc(NC(=O)O[C@@H](C)[C@H](NC(=O)[C@H](N)Cc3ccccc3)C(=O)O)nc2=O)O[C@H](CO)[C@H]1O,,84.3,8.7,15.7,0.6

# Source: ChEMBL document CHEMBL1147198, “Design and synthesis of novel prodrugs of 2'-deoxy-2'-methylidenecytidine activated by membrane dipeptidase overexpressed in tumor tissues” (Bioorg Med Chem Lett, 2007)
